Screening data: PubChem, several laboratories
Hits are enriched below; roughly 5% of the tested compounds scored in any of these assays.
Mdm2 MdmX PPI – inhibitors of human Mdm2-MdmX association, primary screen, cell-based, luminescence, split luciferase, SaOS-2, uHTS | SaOS-2 split-luciferase Mdm2/MdmX complementation | inhibition, % at 8 µM | actives 3% (n = 330,000);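 active = inhibition of at least 50% at 8 µM in the primary screen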
CSC inhib – cancer stem cell viability inhibitors, primary screen, luminescence. cancer stem cell-like cells viability. inhibition, % at 7.5 µM. actives 1.1% (n = 300,000). AID 2717, 2010; in the data active = inhibition above about 75%; tested in HMLE shEcad cells
Beta apoptosis – inhibitors of cytokine-induced beta cell apoptosis, primary screen, luminescence; INS-1E cytokine-induced death, ATP luminescence, 48 h; percent of positive-control rescue, neutral wells zero; protection from apoptosis, % (no concentration beside the values); actives 0.8% (n = 300,000); AID 435005, 2010;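 active = Every replicate reaches about 75%, or at least half do and their mean reaches it too, limit read from the data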;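 also: 0% = cytokine-treated negative control wells and 100% = positive control rescue; higher means more ATP so stronger rescue from cytokine killing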
CHOP UPR activ – activators of apoptotic CHOP UPR arm, primary screen, cell-based, CHO-CHOP luciferase reporter, luminescence, uHTS. UPR activation; percent of tunicamycin response over DMSO baseline. activation, % at 10 µM. actives 0.34% (n = 330,000);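 active = at 10 µM dose, activation of 40% or more, normalized to positive control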;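 also: 100% = tunicamycin at 10 µg/mL and 0% = DMSO alone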
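measured by = luciferase luminescence | assay system = CHO-CHOP cells, stable luciferase reporter of PERK-eIF2a-CHOP signalling | amount = 500 reporter cells seeded per well | timing = 6 h compound exposure at 37 °C after overnight seeding | controls = positive tunicamycin 10 µg/mL, negative DMSO alone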
UPR XBP1 act – activators of adaptive XBP1 UPR arm, primary screen, cell-based, CHO-XBP1 luciferase reporter, luminescence, uHTS. IRE1-XBP1 UPR activation; percent of tunicamycin response, DMSO as zero. activation, % at 20 µM. actives 0.33% (n = 330,000);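 active = versus positive control, 20 µM dose yields 30% or more activation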;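 also: 100% = tunicamycin at 10 µg/mL and 0% = DMSO only wells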
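Signal: luciferase luminescence; Assay system: CHO-XBP1 luciferase reporter cells; Amount: one thousand reporter cells per well; Dosing: 20 µM single concentration, DMSO 1%; Benchmarks: high control tunicamycin 10 µg/mL final, low control DMSO vehicle only; Schedule: 6 h compound exposure at 37 °C, 5% CO2; Evaluation: percent activation relative to tunicamycin reference.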
T cruzi repl – inhibitors of intracellular T. cruzi growth, primary screen, luminescence, NIH3T3 host cells; T. cruzi beta-gal in NIH3T3, 90 h; inhibition, % (test concentration not listed); actives 1.4% (n = 300,000);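 active = mean inhibition across valid replicates above about 55%, limit read from the data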;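 also: signal also drops with host cell toxicity which is not excluded here; 0% = plate median of DMSO wells and 100% = zero luminescence signal; higher percent means less beta-gal luminescence so fewer parasites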
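Incubation – ≥90 h infection period, 3 h prior cell attachment · System – NIH/3T3 fibroblasts plus reporter T. cruzi · Doses – compound pinned at 50 nL/well, DMSO · Read-out basis – percent inhibition of parasite-derived β-gal signal · Signal – luminescent β-galactosidase signal after 60 min lysis · Also added – 5000 T. cruzi trypomastigotes/well · Medium – Low-serum DMEM with 2% FBS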
Active calls of the source: *; . = no result given.

SMILES	Mdm2 MdmX PPI	CSC inhib	Beta apoptosis	CHOP UPR activ	UPR XBP1 act	T cruzi repl
Cc1ccc(-c2nc3ccccc3[nH]2)cc1NC(=O)c1sc2cc(Cl)ccc2c1Cl	45.7	5.1	3.2	3.2	5.2	60.4*
COc1cc(/C=C(/C(=O)c2cccs2)c2nc3ccccc3[nH]2)ccc1O	48.8	60.9	83.2*	3.3	-2.8	-15.5
COc1ccc(/C=N/OCC(=O)N2CC3(C)CC2CC(C)(C)C3)cc1 (centres undefined)	3.4	109.7*	-5.6	2.0	-0.5	5.0
CCc1noc(N)c1C(=O)Nc1ccc(F)c(Cl)c1	14.0	-8.7	-4.1	-0.7	-1.8	14.9
Cc1cccc(NC2=C/C(=N/S(=O)(=O)c3cccs3)c3ccccc3C2=O)c1	.	119.1*	104.7*	.	.	.
CC1=NN(c2ccccc2)C(=O)C1C=Nc1ccc(N(C)C)cc1 (centres undefined)	10.0	86.5*	9.6	1.5	-1.2	29.9
COc1ccc(-c2nnc(Nc3nc4c(OC)cccc4s3)o2)cc1	.	81.3*	3.2	.	.	-5.5
O=S(=O)(Nc1cccc(-c2nc3cccnc3s2)c1)c1ccc2c(c1)OCCO2	-1.9	27.5	0.8	1.8	0.1	5.2
COc1ccc(Cl)cc1N/C(N)=N/c1nc(CSc2ccc(C)cc2)cc(=O)[nH]1	3.9	-6.7	12.1	4.0	1.8	25.8
C/C(=N\N1C(=O)c2ccccc2NC1c1ccco1)c1ccccc1O (centres undefined)	-13.0	-5.3	99.1*	-2.1	-5.1	61.1*
CCOc1ccc(-n2c(-c3ccccc3)c[n+]3c2CCC3)cc1	39.4	-5.5	104.1*	2.2	4.6	61.6*
CC1(C)Oc2ccc3ccc(=O)oc3c2C[C@H]1O[C@@H]1O[C@H](CO)[C@@H](O)[C@H](O)[C@H]1O	-29.3	-8.3	-6.2	0.8	-0.6	.
O=C(Nc1ccc(N2CCCC2)cc1)c1ccc([N+](=O)[O-])cc1Cl	-16.3	-0.1	-2.8	-1.2	-0.7	20.6
CCOc1ccc(NC(=O)Nc2ccc(Cc3ccncc3)cc2)cc1	2.2	80.4*	39.0	-3.6	-2.4	49.1
CCN(C(=O)COC(=O)c1oc2ccc(OC)cc2c1C)C1CCS(=O)(=O)C1 (centres undefined)	16.6	.	.	0.4	3.9	.
O=[N+]([O-])c1ccc(-c2ccn[nH]2)o1	-16.9	-2.9	-2.4	-1.7	0.7	68.1*
CCC(C)NC(=O)c1cn(CC)c2cc(N3CCN(C)CC3)c(F)cc2c1=O (centres undefined)	7.6	29.0	-5.6	1.3	-2.2	24.9
CCOC(=O)c1ccccc1NC(=O)COC(=O)CSC(C)C(=O)Nc1cc(C)on1 (centres undefined)	0.2	-8.0	.	-0.3	5.0	-16.4
N#Cc1c(C(F)(F)F)cc(-c2ccc(F)cc2)nc1SCC(=O)O	-21.7	-2.7	2.3	-0.8	2.2	-21.6
COc1ccccc1NS(=O)(=O)c1cc(NC(=O)C2CCC2)ccc1N1CCCCC1	7.2	5.4	36.8	1.7	0.8	57.3*
Cc1ccc(-c2nc3cccnc3s2)cc1NS(=O)(=O)c1ccc2c(c1)OCCO2	38.5	77.2*	7.9	0.5	0.1	22.4
Cc1ccc(NC(=O)CSc2nc3c(c(=O)[nH]2)CCC3)c(C)c1	5.0	-5.5	-0.8	3.4	-2.0	-9.9
Cc1ccccc1OCCC(=O)Nc1ccc(S(=O)(=O)N(C)C2CCN(C)CC2)cc1	13.2	-1.7	-0.3	-1.9	-4.2	58.4*
C/C(Cn1nnc([N+](=O)[O-])n1)=N\NC(=O)c1ccc(C)cc1	.	-7.3	6.8	.	.	48.7
Fc1ccc(Nc2nc(N/N=C/c3ccco3)nc(N3CCCCC3)n2)cc1	31.1	4.5	8.0	1.7	-3.0	60.4*
SMILES	Mdm2 MdmX PPI	CSC inhib	Beta apoptosis	CHOP UPR activ	UPR XBP1 act	T cruzi repl
CCOc1ccc(S(=O)(=O)N(CC)CC(=O)NCc2ccncc2)cc1C	7.8	-5.2	-5.6	2.1	5.2	10.8
O=C(NC(=S)Nc1ccc(Oc2ccccc2)cc1)c1ccc(Cl)cc1	23.6	59.2	-7.7	-1.6	-0.1	61.9*
COc1ccc(NC(=O)CN(C)C(=O)CNC(=O)c2cccs2)cc1	19.1	-6.9	-1.5	1.0	-5.2	-7.2
Cc1ccc(NC(=O)COc2ccc(CCO)cc2-n2nc3ccccc3n2)cc1C	18.7	60.0	1.2	1.5	8.0	56.7*
Cn1cnnc1SCC(=O)Nc1ccc2ccccc2c1	7.7	.	-5.6	0.5	0.0	.
Cc1cccc(N2CCN(Cc3ccc([N+](=O)[O-])o3)CC2)c1C	17.1	-5.3	-4.8	0.1	-1.7	57.8*
O=C(COc1ncnc2cc([N+](=O)[O-])ccc12)NCCc1ccc(Cl)cc1	21.4	-1.3	0.9	-0.1	-0.9	55.7*
O=C(CN1C(=O)NC2(CCCCC2)C1=O)Nc1ccc2c(c1)OCCCO2	-120.7	-10.8	-8.3	3.8	2.0	.
O=S(=O)(Nc1cccnc1)c1cccc(C(F)(F)F)c1	7.5	-3.8	-2.1	0.0	-0.4	-9.1
NS(=O)(=O)c1ccc(Nc2nc(-c3cccc([N+](=O)[O-])c3)cs2)cc1	-1.4	-2.1	19.4	-1.2	2.5	57.8*
CCOc1ccc(N=Cc2c(C)[nH]n(-c3nc4ccccc4[nH]3)c2=O)cc1	34.7	118.2*	113.8*	0.1	-0.5	3.7
O=C(Nc1ccccc1)C1=C(c2ccccc2)S(=O)(=O)CCS1(=O)=O	.	.	.	.	.	69.3*
O=C(N/N=C\c1ccc([N+](=O)[O-])o1)C1COc2ccccc2O1 (centres undefined)	18.8	9.0	.	0.4	4.2	61.2*
Cc1ccc2nc(NNC(=O)c3ccc4c(c3)OCCO4)sc2c1	8.7	15.1	.	0.2	2.1	-5.7
O=C(Nc1ccc(F)cc1)Nc1cnccn1	-4.7	-11.9	3.6	0.2	-1.1	-7.9
Cc1cccc(CN2CCN(CCCc3ccccc3)CC2)c1	-0.9	.	4.4	1.2	-0.2	62.9*
Cc1nc(N)nc(N)c1/C=C/C(C)(C)c1ccc(Cl)cc1	.	.	.	.	.	60.5*
